Measured values: ChEMBL document CHEMBL1129463, “Discovery of 1,5-benzodiazepines with peripheral cholecystokinin (CCK-A) receptor agonist activity (II): Optimization of the C3 amino substituent” (J Med Chem, 1996)
Activity calls are given as the source filed them. No cut-off for these calls is given here.

Columns and labels:
[1] = species on record: Cavia porcellus; experiment: In vitro functional activity on the isolated guinea pig gallbladder; parameters: concentration or dose not given beside the values
[2] = species on record: Cavia porcellus; experiment: In vitro Functional activity on the isolated guinea pig gallbladder following incubation at 1 micro M percent contraction normalized to that for CCK-8
Method in brief: (§1)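 Contraction is expressed as percent of the CCK-8 (1 μM) response. Non-contracting compounds were tested for antagonism against a CCK-8 curve (10⁻¹¹ to 10⁻⁶ M).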

[3] = species on record: Cavia porcellus; experiment: In vitro Functional activity on the isolated guinea pig gallbladder following incubation at 30 uM percent contraction normalized to that for CCK-8; inactive; method in brief: as §1
[4] = species on record: Cavia porcellus; experiment: In-vitro potency on the isolated guinea pig gallbladder; assay type: functional
[5] = tested on: Mus musculus; experiment: Compound was tested in vivo Percent Maximal response activity in mouse gallbladder emptying assay at dose of 1 nmol/kg ip
[6] = species on record: Cavia porcellus; experiment: Maximum contractile response at 30 uM, normalized to CCK-8 (1 uM); assay type: functional
[7] = tested on: Mus musculus; experiment: Compound was tested in vivo for its activity in mouse gallbladder emptying assay at dose of 0.1 umol/kg ip; assay type: functional
[8] = tested on: Rattus norvegicus; experiment: Compound was tested in vivo for its Percent Maximal anorectic potency in rats at dose of 10 umol/kg po; ia = Inactive
[9] = tested on: Rattus norvegicus; experiment: Compound was tested in vivo for its anorectic potency in rats at dose of 0.5 umol/kg ip
[10] = tested on: Rattus norvegicus; experiment: Compound was tested in vivo for its Percent Maximal anorectic potency in rats at dose of 0.5 umol/kg ip
[11] = tested on: Rattus norvegicus; experiment: Compound was tested in vivo for its Percent Maximal anorectic potency in rats at dose of 0.1 umol/kg ip; assay type: functional
[12] = tested on: Mus musculus; experiment: Compound was tested in vivo for its activity in mouse gallbladder emptying assay at dose of 1 umol/kg po; ia = Inactive; assay type: functional, organism-based
[13] = species on record: Cavia porcellus; experiment: In vitro potency on the isolated guinea pig gallbladder; assay type: functional
[14] = tested on: Mus musculus; experiment: Compound was tested in vivo for Percent Maximal response in mouse gallbladder emptying assay at dose of 1 umol/kg po; ia = Inactive; assay type: functional, organism-based

SMILES | Activity [1] [%] | other results
CC(C)N(C(=O)CN1C(=O)C(NC(=O)Nc2cccc(NS(=O)(=O)C(F)(F)F)c2)C(=O)N(c2ccccc2)c2ccccc21)c1ccccc1 (stereo not drawn) | 89 | Activity [2]: 87%
CC(C)N(C(=O)CN1C(=O)C(NC(=O)Nc2cccc(OCC(=O)N3CCOCC3)c2)C(=O)N(c2ccccc2)c2ccccc21)c1ccccc1 (stereo not drawn) | 78 | 
CC(C)N(C(=O)CN1C(=O)C(NC(N)=O)C(=O)N(c2ccccc2)c2ccccc21)c1ccccc1 (stereo not drawn) |  | Activity [3]: inactive
COc1cccc(NC(=O)NC2C(=O)N(CC(=O)N(c3ccccc3)C(C)C)c3ccccc3N(c3ccccc3)C2=O)c1 (stereo not drawn) | 78 | 
CC(C)N(C(=O)CN1C(=O)C(NC(=O)Nc2cccc(Cl)c2)C(=O)N(c2ccccc2)c2ccccc21)c1ccccc1 (stereo not drawn) | 7 | 
CC(C)NC(=O)NC1C(=O)N(CC(=O)N(c2ccccc2)C(C)C)c2ccccc2N(c2ccccc2)C1=O (stereo not drawn) | 22 | 
CC(C)N(C(=O)CN1C(=O)C(NC(=O)Nc2cccc(-c3nn[nH]n3)c2)C(=O)N(c2ccccc2)c2ccccc21)c1ccccc1 (stereo not drawn) | 79 | Activity [2]: 64%
CC(C)N(C(=O)CN1C(=O)C(NC(=O)Nc2cccc(O)c2)C(=O)N(c2ccccc2)c2ccccc21)c1ccccc1 (stereo not drawn) | 89 | Activity [2]: 82%
CC(C)N(C(=O)CN1C(=O)C(NC(=O)Nc2cccc(N)c2)C(=O)N(c2ccccc2)c2ccccc21)c1ccccc1 (stereo not drawn) | 76 | Activity [2]: 50%
CC(C)N(C(=O)CN1C(=O)C(NC(=O)N2CCNCC2)C(=O)N(c2ccccc2)c2ccccc21)c1ccccc1 (stereo not drawn) |  | Activity [3]: inactive
CC(C)N(C(=O)CN1C(=O)C(NC(=O)c2cc3ccccc3o2)C(=O)N(c2ccccc2)c2ccccc21)c1ccccc1 (stereo not drawn) | 35 | 
CC(C)N(C(=O)CN1C(=O)C(NC(=O)c2c[nH]c3ccccc23)C(=O)N(c2ccccc2)c2ccccc21)c1ccccc1 (stereo not drawn) | 5 | 
CSc1cccc(NC(=O)NC2C(=O)N(CC(=O)N(c3ccccc3)C(C)C)c3ccccc3N(c3ccccc3)C2=O)c1 (stereo not drawn) | 58 | 
CC(C)N(C(=O)CN1C(=O)C(NC(=O)Nc2ccc(C(=O)O)cc2)C(=O)N(c2ccccc2)c2ccccc21)c1ccccc1 (stereo not drawn) | 14 | 
CC(C)N(C(=O)CN1C(=O)C(NC(=O)c2ccccc2C(=O)O)C(=O)N(c2ccccc2)c2ccccc21)c1ccccc1 (stereo not drawn) | 58 | 
CC(C)N(C(=O)CN1C(=O)C(NC(=O)Cc2ccccc2)C(=O)N(c2ccccc2)c2ccccc21)c1ccccc1 (stereo not drawn) | 28 | 
CC(C)N(C(=O)CN1C(=O)C(NC(=O)Nc2cccc(OCCN(C)C)c2)C(=O)N(c2ccccc2)c2ccccc21)c1ccccc1 (stereo not drawn) | 2 | 
CC(C)N(C(=O)CN1C(=O)C(NC(=O)Nc2ccccc2O)C(=O)N(c2ccccc2)c2ccccc21)c1ccccc1 (stereo not drawn) | 16 | 
CC(C)N(C(=O)CN1C(=O)C(NC(=O)Nc2cccc(C(N)=O)c2)C(=O)N(c2ccccc2)c2ccccc21)c1ccccc1 (stereo not drawn) | 76 | 

SMILES | Activity [1] [%] | other results
Cc1ccc(NC(=O)NC2C(=O)N(CC(=O)N(c3ccccc3)C(C)C)c3ccccc3N(c3ccccc3)C2=O)cc1 (stereo not drawn) | 20 | 
CC(C)N(C(=O)CN1C(=O)C(NC(=O)Nc2cccc(OCC(N)=O)c2)C(=O)N(c2ccccc2)c2ccccc21)c1ccccc1 (stereo not drawn) | 95 | 
CC(C)N(C(=O)CN1C(=O)C(NC(=O)Nc2cccc(S(C)(=O)=O)c2)C(=O)N(c2ccccc2)c2ccccc21)c1ccccc1 (stereo not drawn) | 53 | 
CC(C)N(C(=O)CN1C(=O)C(NC(=O)Nc2cccc(OCC(=O)O)c2)C(=O)N(c2ccccc2)c2ccccc21)c1ccccc1 (stereo not drawn) | 98 | Activity [2]: 85%
Cc1ccccc1NC(=O)NC1C(=O)N(CC(=O)N(c2ccccc2)C(C)C)c2ccccc2N(c2ccccc2)C1=O (stereo not drawn) | 34 | 
CC(C)N(C(=O)CN1C(=O)C(NC(=O)Nc2cccc(CO)c2)C(=O)N(c2ccccc2)c2ccccc21)c1ccccc1 (stereo not drawn) | 90 | Activity [2]: 85%
COc1ccc(NC(=O)NC2C(=O)N(CC(=O)N(c3ccccc3)C(C)C)c3ccccc3N(c3ccccc3)C2=O)cc1 (stereo not drawn) | 38 | 
CSCC[C@H](NC(=O)[C@H](Cc1ccc(OS(=O)(=O)O)cc1)NC(=O)[C@@H](N)CC(=O)O)C(=O)NCC(=O)N[C@@H](Cc1c[nH]c2ccccc12)C(=O)N[C@@H](CCSC)C(=O)N[C@@H](CC(=O)O)C(=O)N[C@@H](Cc1ccccc1)C(N)=O [SINCALIDE] |  | EC50 [4]: 0.794 nM; Max [5]: 95%; Max [6]: 100%; ED50 [7]: 3e-05 µmol/kg; Max [8]: inactive; ED50 [9]: 0.027 µmol/kg; Max [10]: 95%
CC(C)N(C(=O)CN1C(=O)C(NC(=O)NCc2ccccc2)C(=O)N(c2ccccc2)c2ccccc21)c1ccccc1 (stereo not drawn) | 1 | 
CC(C)N(C(=O)CN1C(=O)C(NC(=O)c2cccnc2)C(=O)N(c2ccccc2)c2ccccc21)c1ccccc1 (stereo not drawn) | 43 | 
CC(C)N(C(=O)CN1C(=O)C(NC(=O)Nc2cccc(OCC(=O)N(C)C)c2)C(=O)N(c2ccccc2)c2ccccc21)c1ccccc1 (stereo not drawn) | 77 | 
CC(C)N(C(=O)CN1C(=O)C(NC(=O)Nc2ccccc2)C(=O)N(c2ccccc2)c2ccccc21)c1ccccc1 (stereo not drawn) | 86 | Max [5]: 78%; Max [6]: 86%; Max [11]: 96%; Max [8]: inactive; ED50 [12]: inactive; ED50 [9]: 0.95 µmol/kg; EC50 [13]: 1260 nM; Max [14]: inactive
CC(C)N(C(=O)CN1C(=O)C(NC(=O)c2ccccc2)C(=O)N(c2ccccc2)c2ccccc21)c1ccccc1 (stereo not drawn) | 57 | 
CC(C)N(C(=O)CN1C(=O)C(NC(=O)c2cccc(C(=O)O)c2)C(=O)N(c2ccccc2)c2ccccc21)c1ccccc1 (stereo not drawn) | 56 | 
CC(C)N(C(=O)CN1C(=O)C(NC(=O)Nc2cccc(CC(=O)O)c2)C(=O)N(c2ccccc2)c2ccccc21)c1ccccc1 (stereo not drawn) | 89 | 
CC(C)N(C(=O)CN1C(=O)C(NC(=O)Nc2cccc(N(C)C)c2)C(=O)N(c2ccccc2)c2ccccc21)c1ccccc1 (stereo not drawn) | 58 | Activity [2]: 29%
Cc1cccc(NC(=O)NC2C(=O)N(CC(=O)N(c3ccccc3)C(C)C)c3ccccc3N(c3ccccc3)C2=O)c1 (stereo not drawn) | 5 | 
CC(C)N(C(=O)CN1C(=O)C(NC(=O)c2ccncc2)C(=O)N(c2ccccc2)c2ccccc21)c1ccccc1 (stereo not drawn) | 43 | 
